# Reference: ChEMBL document CHEMBL3792365, “Dioxol and dihydrodioxin analogs of 2- and 3-phenylacetonitriles as potent anti-cancer agents with nanomolar activity against a variety of human cancer cells” (2016)
# Assays:
# Format in all cases: functional
# [1] = Growth inhibition of human SW620 cells after 48 hrs by sulforhodamine B assay; conditions: SW-620, 48 h
# Outline: (§1)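 Five-dose concentration series run across a panel of 60 human tumour cell lines. GI50 is taken as the drug concentration giving a 50% reduction in net protein increase relative to untreated control cells.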
# ACHN = assay: Growth inhibition of human ACHN cells after 48 hrs by sulforhodamine B assay
# Outline: (§2)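 Five-dose testing against a 60-line human tumor cell panel. GI50 is the drug concentration giving a 50% reduction in net protein increase relative to untreated control cells.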
# CCRF-CEM [2] = assay: Growth inhibition of human CCRF-CEM cells at 10 uM after 48 hrs by sulforhodamine B assay; conditions: values are per cent of control
# SR [3] = assay: Growth inhibition of human SR cells at 10 uM after 48 hrs by sulforhodamine B assay; conditions: values are per cent of control
# NCI-H522 [4] = assay: Growth inhibition of human NCI-H522 cells after 48 hrs by sulforhodamine B assay; conditions: NCI-H522, 48 h; outline: as §1
# [5] = Growth inhibition of human HL-60(TB) cells at 10 uM after 48 hrs by sulforhodamine B assay; conditions: HL-60, 48 h, values are per cent of control
# NCI-H522 [6] = assay: Growth inhibition of human NCI-H522 cells at 10 uM after 48 hrs by sulforhodamine B assay; conditions: NCI-H522, 48 h, values are per cent of control
# T47D = assay: Growth inhibition of human T47D cells at 10 uM after 48 hrs by sulforhodamine B assay; conditions: values are per cent of control
# [7] = Growth inhibition of human UO31 cells after 48 hrs by sulforhodamine B assay; conditions: UO-31, 48 h
# Outline: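 Five-dose testing across the 60-line human tumour cell panel. GI50 is the drug concentration that gives a 50% reduction in net protein increase relative to control cells.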
# MCF7 [8] = assay: Growth inhibition of human MCF7 cells after 48 hrs by sulforhodamine B assay; conditions: MCF7, 48 h; outline: as §2
# MDA-MB-231 = assay: Growth inhibition of human MDA-MB-231 cells after 48 hrs by sulforhodamine B assay; conditions: MDA-MB-231, 48 h; outline: as §2
# M14 = assay: Growth inhibition of human M14 cells after 48 hrs by sulforhodamine B assay; conditions: M14, 48 h; outline: as §2
# [9] = Growth inhibition of human HOP92 cells at 10 uM after 48 hrs by sulforhodamine B assay; conditions: HOP-92, 48 h, values are per cent of control
# SK-MEL-5 = assay: Growth inhibition of human SK-MEL-5 cells after 48 hrs by sulforhodamine B assay; conditions: SK-MEL-5, 48 h; outline: as §1
# [10] = Growth inhibition of human HCT15 cells at 10 uM after 48 hrs by sulforhodamine B assay; conditions: HCT-15, 48 h, values are per cent of control
# MDA-MB-468 = assay: Growth inhibition of human MDA-MB-468 cells after 48 hrs by sulforhodamine B assay; conditions: MDA-MB-468, 48 h; outline: as §2
# [11] = Growth inhibition of human OVCAR3 cells after 48 hrs by sulforhodamine B assay; conditions: OVCAR-3, 48 h; outline: as §1
# [12] = Growth inhibition of human OVCAR3 cells at 10 uM after 48 hrs by sulforhodamine B assay; conditions: OVCAR-3, 48 h, values are per cent of control
# MCF7 [13] = assay: Growth inhibition of human MCF7 cells at 10 uM after 48 hrs by sulforhodamine B assay; conditions: MCF7, 48 h, values are per cent of control
# A498 = assay: Growth inhibition of human A498 cells after 48 hrs by sulforhodamine B assay; conditions: A498, 48 h; outline: as §2
# MDA-MB-435 = assay: Growth inhibition of human MDA-MB-435 cells after 48 hrs by sulforhodamine B assay; conditions: MDA-MB-435, 48 h; outline: as §2
# 786-0 = assay: Growth inhibition of human 786-0 cells after 48 hrs by sulforhodamine B assay; conditions: 786-0, 48 h; outline: as §2
# SR [14] = assay: Growth inhibition of human SR cells after 48 hrs by sulforhodamine B assay; outline: as §1
# [15] = Growth inhibition of human HCC2998 cells at 10 uM after 48 hrs by sulforhodamine B assay; conditions: HCC 2998, 48 h, values are per cent of control
# [16] = Growth inhibition of human UACC257 cells at 10 uM after 48 hrs by sulforhodamine B assay; conditions: UACC-257, 48 h, values are per cent of control
# [17] = Growth inhibition of human MOLT4 cells at 10 uM after 48 hrs by sulforhodamine B assay; conditions: MOLT-4, 48 h, values are per cent of control
# [18] = Growth inhibition of human PC3 cells at 10 uM after 48 hrs by sulforhodamine B assay; conditions: PC-3, 48 h, values are per cent of control
# NCI-H23 [19] = assay: Growth inhibition of human NCI-H23 cells at 10 uM after 48 hrs by sulforhodamine B assay; conditions: NCI-H23, 48 h, values are per cent of control
# [20] = Growth inhibition of human RPMI8226 cells at 10 uM after 48 hrs by sulforhodamine B assay; conditions: RPMI-8226, 48 h, values are per cent of control
# KM12 = assay: Growth inhibition of human KM12 cells after 48 hrs by sulforhodamine B assay; conditions: KM12, 48 h; outline: as §2
# CCRF-CEM [21] = assay: Growth inhibition of human CCRF-CEM cells after 48 hrs by sulforhodamine B assay; outline: as §2
# [22] = Growth inhibition of human SNB19 cells after 48 hrs by sulforhodamine B assay; conditions: SNB-19, 48 h; outline: as §1
# [23] = Growth inhibition of human Hs 578T cells after 48 hrs by sulforhodamine B assay; outline: as §2
# [24] = Growth inhibition of human PC3 cells after 48 hrs by sulforhodamine B assay; conditions: PC-3, 48 h; outline: as §1
# [25] = Growth inhibition of human RPMI8226 cells after 48 hrs by sulforhodamine B assay; conditions: RPMI-8226, 48 h; outline: as §1
# [26] = Growth inhibition of human HCT116 cells after 48 hrs by sulforhodamine B assay; conditions: HCT-116, 48 h; outline: as §2
# [27] = Growth inhibition of human Hs 578T cells at 10 uM after 48 hrs by sulforhodamine B assay; conditions: values are per cent of control
# [28] = Growth inhibition of human IGROV1 cells at 10 uM after 48 hrs by sulforhodamine B assay; conditions: IGROV-1, 48 h, values are per cent of control
# [29] = Growth inhibition of human UACC62 cells at 10 uM after 48 hrs by sulforhodamine B assay; conditions: UACC-62, 48 h, values are per cent of control
# [30] = Growth inhibition of human IGROV1 cells after 48 hrs by sulforhodamine B assay; conditions: IGROV-1, 48 h; outline: as §2
# NCI-H23 [31] = assay: Growth inhibition of human NCI-H23 cells after 48 hrs by sulforhodamine B assay; conditions: NCI-H23, 48 h; outline: as §1
# A549 = assay: Growth inhibition of human A549/ATCC cells after 48 hrs by sulforhodamine B assay; conditions: A549, 48 h; outline: as §2
# [32] = Growth inhibition of human MOLT4 cells after 48 hrs by sulforhodamine B assay; conditions: MOLT-4, 48 h; outline: as §1
# [33] = Growth inhibition of human LOXIMVI cells after 48 hrs by sulforhodamine B assay; conditions: LOX IMVI; outline: as §2
# Malme-3M = assay: Growth inhibition of human MALME-3M cells at 10 uM after 48 hrs by sulforhodamine B assay; conditions: values are per cent of control
structure (smiles),measurement,setting,value
COc1ccc(/C=C(\C#N)c2ccc3c(c2)OCO3)cc1,GI50,[1],120 nM
same,GI50,ACHN,520 nM
same,"growth, % of control at 10 µM",CCRF-CEM [2],21.6%
same,"growth, % of control at 10 µM",SR [3],11.8%
same,GI50,NCI-H522 [4],40 nM
same,"growth, % of control at 10 µM",[5],0.1%
same,"growth, % of control at 10 µM",NCI-H522 [6],-2.4%
same,"growth, % of control at 10 µM",T47D,35.8%
same,GI50,[7],580 nM
same,GI50,MCF7 [8],80 nM
same,GI50,MDA-MB-231,2110 nM
same,GI50,M14,120 nM
same,"growth, % of control at 10 µM",[9],40.4%
same,GI50,SK-MEL-5,210 nM
same,"growth, % of control at 10 µM",[10],17.8%
same,GI50,MDA-MB-468,280 nM
same,GI50,[11],270 nM
same,"growth, % of control at 10 µM",[12],4.9%
same,"growth, % of control at 10 µM",MCF7 [13],20.7%
same,GI50,A498,200 nM
same,GI50,MDA-MB-435,30 nM
same,GI50,786-0,18900 nM
same,GI50,SR [14],50 nM
same,"growth, % of control at 10 µM",[15],49.4%
same,"growth, % of control at 10 µM",[16],23%
same,"growth, % of control at 10 µM",[17],19.5%
same,"growth, % of control at 10 µM",[18],21.2%
same,"growth, % of control at 10 µM",NCI-H23 [19],43.2%
same,"growth, % of control at 10 µM",[20],18.9%
same,GI50,KM12,70 nM
same,GI50,CCRF-CEM [21],250 nM
same,GI50,[22],750 nM
same,GI50,[23],460 nM
same,GI50,[24],320 nM
same,GI50,[25],490 nM
same,GI50,[26],220 nM
same,"growth, % of control at 10 µM",[27],27.2%
same,"growth, % of control at 10 µM",[28],46.3%
same,"growth, % of control at 10 µM",[29],37.5%
same,GI50,[30],3600 nM
same,GI50,NCI-H23 [31],860 nM
same,GI50,A549,270 nM
same,GI50,[32],450 nM
same,GI50,[33],570 nM
same,"growth, % of control at 10 µM",Malme-3M,24.3%
N#C/C(=C\c1cc2ccccc2s1)c1ccc2c(c1)OCO2,GI50,[1],50 nM
same,GI50,ACHN,60 nM
same,"growth, % of control at 10 µM",CCRF-CEM [2],16.8%
same,"growth, % of control at 10 µM",SR [3],13.5%
same,GI50,NCI-H522 [4],20 nM
same,"growth, % of control at 10 µM",[5],0.5%
same,"growth, % of control at 10 µM",NCI-H522 [6],-20.5%
same,"growth, % of control at 10 µM",T47D,70.4%
same,GI50,[7],80 nM
same,GI50,MCF7 [8],90 nM
same,GI50,MDA-MB-231,180 nM
same,GI50,M14,40 nM
same,"growth, % of control at 10 µM",[9],60.8%
same,GI50,SK-MEL-5,60 nM
same,"growth, % of control at 10 µM",[10],20.4%
same,GI50,MDA-MB-468,380 nM
same,GI50,[11],40 nM
same,"growth, % of control at 10 µM",[12],-29.5%
same,"growth, % of control at 10 µM",MCF7 [13],16.3%
same,GI50,A498,30 nM
same,GI50,MDA-MB-435,20 nM
same,GI50,786-0,880 nM
same,GI50,SR [14],30 nM
same,"growth, % of control at 10 µM",[15],6.4%
same,"growth, % of control at 10 µM",[16],72.8%
same,"growth, % of control at 10 µM",[17],17.4%
same,"growth, % of control at 10 µM",[18],25.8%
same,"growth, % of control at 10 µM",NCI-H23 [19],31.1%
same,"growth, % of control at 10 µM",[20],9.3%
same,GI50,KM12,50 nM
same,GI50,CCRF-CEM [21],50 nM
same,GI50,[22],230 nM
same,GI50,[23],80 nM
same,GI50,[24],60 nM
same,GI50,[25],190 nM
same,GI50,[26],40 nM
same,"growth, % of control at 10 µM",[27],-5.4%
same,"growth, % of control at 10 µM",[28],34.3%
same,"growth, % of control at 10 µM",[29],24%
same,GI50,[30],90 nM
same,GI50,NCI-H23 [31],320 nM
same,GI50,A549,90 nM
same,GI50,[32],70 nM
same,GI50,[33],50 nM
same,"growth, % of control at 10 µM",Malme-3M,55.1%
